Data set [1] can be described thus: Optical/chemical stability of fluorophores in 100% warm serum. It is filed as in vitro ADME, bovine. As to conditions: 24 h. Put shortly: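 Test fluorophores (10 mM DMSO stock, 100 μM working solution) were diluted into 100% FBS buffered with 50 mM HEPES, pH 7.4, and held at 37 °C. Optical stability was followed over time to 24 h by absorbance and fluorescence spectra, under 770 nm laser excitation at 10 mW.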

Data set [2] can be described thus: Stability. It is filed as in vitro ADME, bovine. Conditions: fluorophore conjugated with a small molecule ligand, 24 h.
Data set [3] can be described thus: In vivo biodistribution and clearance in rodents after intravenous injection. More on the design: species or system CD-1 mice and SD rats. As to conditions: rodent, 4 h post-injection. Put shortly:
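Male CD-1 mice (≈25 g) and male Sprague-Dawley rats (≈250 g) were anaesthetised with ketamine 100 mg/kg plus xylazine 10 mg/kg i.p. They received test compound i.v. (mice 25 nmol, rats 100 nmol) and were imaged 4 h later on the FLARE NIR system (760 nm excitation, 11.0 mW/cm2; 810 ± 20 nm emission). Organ signal-to-background was calculated against surrounding muscle, with ≥3 animals per time point, mean ± s.d.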

Data set [4] in a line: 100% FBS supplemented with 50 mM HEPES, pH 7.4. Conditions: fetal bovine, 37 °C, up to 24 h.

Some results are limits rather than exact numbers.

Molecule `CC1(C)C(/C=C/C2=C(c3ccc(CCC(=O)O)cc3)C(=C/C=C3/N(CCC[N+](C)(C)C)c4ccc(S(=O)(=O)O)cc4C3(C)C)/CCC2)=[N+](CCC[N+](C)(C)C)c2ccc(S(=O)(=O)O)cc21` [ZW800-1C] returned a serum stability in data set [1] above 99%. In data set [2], the “stable form maintained in warm serum” value is above 98%. For the same molecule, the renal excretion in data set [3] was above 80%.

Cyclo(Arg-Gly-Asp-D-Tyr-Lys): in data set [4], the fragment found entry is reported as “hydrolyzed form of cRGD-ZW800-1A, 24 h” and the not cleaved is listed as >98%, 24 h.

For the origin of these results see paper PMC4267294 (RSC advances, 2014).
